{"source": "paper PMC6247064", "about": "(Cancer Science, 2018)", "system": "Japanese patients with advanced solid tumors", "assay": "Phase 1 study: safety, tolerability, DLT and treatment-emergent adverse events", "format": "in vivo, human", "summary_of_the_method": "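Open-label single-arm dose levels of 80 or 105 mg/m2 IV were given on day 1 of 14-day cycles, with at most 6 patients per level. Adverse events were graded by CTCAE v4.03. DLTs were related events in cycle 1 meeting predefined hematologic or nonhematologic criteria. Tolerability required a cycle 1 DLT rate <33%. Primary G-CSF prophylaxis was barred during DLT evaluation; G-CSF was allowed for treatment-emergent neutropenia and as secondary prophylaxis.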", "data": [{"smiles": "COc1cccc(OCCCN)c1-c1cc(Nc2cnc(C#N)cn2)n[nH]1", "note": "[Prexasertib]", "values": [{"measurement": "TEAE related to study treatment: Febrile neutropenia", "setting": "80 mg/m^2 N = 6, Grade 4", "result": "1 (16.7) n (%)"}, {"measurement": "TEAE related to study treatment: Headache", "setting": "80 mg/m^2 N = 6, Grade 4", "result": "0 n (%)"}, {"measurement": "TEAE related to study treatment: Hypocalcemia", "setting": "80 mg/m^2 N = 6, Grade 4", "result": "0 n (%)"}, {"measurement": "TEAE related to study treatment: Leukopenia", "setting": "80 mg/m^2 N = 6, Grade 4", "result": "3 (50.0) n (%)"}, {"measurement": "TEAE related to study treatment: Lung infection", "setting": "80 mg/m^2 N = 6, Grade 4", "result": "0 n (%)"}, {"measurement": "TEAE related to study treatment: Lymphocytopenia", "setting": "80 mg/m^2 N = 6, Grade 4", "result": "0 n (%)"}, {"measurement": "TEAE related to study treatment: Nausea", "setting": "80 mg/m^2 N = 6, Grade 4", "result": "0 n (%)"}, {"measurement": "TEAE related to study treatment: Neutropenia", "setting": "80 mg/m^2 N = 6, Grade 4", "result": "3 (50.0) n (%)"}, {"measurement": "TEAE related to study treatment: Pyrexia", "setting": "80 mg/m^2 N = 6, Grade 4", "result": "0 n (%)"}, {"measurement": "TEAE related to study treatment: Rash", "setting": "80 mg/m^2 N = 6, Grade 4", "result": "0 n (%)"}, {"measurement": "TEAE related to study treatment: Rash maculopapular", "setting": "80 mg/m^2 N = 6, Grade 4", "result": "0 n (%)"}, {"measurement": "TEAE related to study treatment: SVE (supraventricular extrasystoles)", "setting": "80 mg/m^2 N = 6, Grade 4", "result": "0 n (%)"}, {"measurement": "TEAE related to study treatment: Stomatitis", "setting": "80 mg/m^2 N = 6, Grade 4", "result": "0 n (%)"}, {"measurement": "TEAE related to study treatment: Thrombocytopenia", "setting": "80 mg/m^2 N = 6, Grade 4", "result": "1 (16.7) n (%)"}, {"measurement": "Patients with at least 1 AE that led to a dose adjustment", "setting": "80 mg/m^2 group", "result": 5, "unit": "patients"}, {"measurement": "Patients with at least 1 AE that led to a dose delay", "setting": "80 mg/m^2 group", "result": 3, "unit": "patients"}, {"measurement": "Patients with at least 1 AE that led to dose reduction", "setting": "80 mg/m^2 group (80 to 60 mg/m^2)", "result": 4, "unit": "patients"}, {"measurement": "TEAE related to study treatment: Anemia", "setting": "105 mg/m^2 N = 6, Any grade", "result": "0 n (%)"}, {"measurement": "TEAE related to study treatment: Any", "setting": "105 mg/m^2 N = 6, Any grade", "result": "6 (100) n (%)"}, {"measurement": "TEAE related to study treatment: Atrial fibrillation", "setting": "105 mg/m^2 N = 6, Any grade", "result": "0 n (%)"}, {"measurement": "TEAE related to study treatment: Constipation", "setting": "105 mg/m^2 N = 6, Any grade", "result": "1 (16.7) n (%)"}, {"measurement": "TEAE related to study treatment: ECG QT prolonged", "setting": "105 mg/m^2 N = 6, Any grade", "result": "0 n (%)"}, {"measurement": "TEAE related to study treatment: Fatigue", "setting": "105 mg/m^2 N = 6, Any grade", "result": "1 (16.7) n (%)"}, {"measurement": "TEAE related to study treatment: Febrile neutropenia", "setting": "105 mg/m^2 N = 6, Any grade", "result": "1 (16.7) n (%)"}, {"measurement": "TEAE related to study treatment: Headache", "setting": "105 mg/m^2 N = 6, Any grade", "result": "1 (16.7) n (%)"}, {"measurement": "TEAE related to study treatment: Hypocalcemia", "setting": "105 mg/m^2 N = 6, Any grade", "result": "1 (16.7) n (%)"}, {"measurement": "TEAE related to study treatment: Leukopenia", "setting": "105 mg/m^2 N = 6, Any grade", "result": "6 (100) n (%)"}, {"measurement": "TEAE related to study treatment: Lung infection", "setting": "105 mg/m^2 N = 6, Any grade", "result": "0 n (%)"}, {"measurement": "TEAE related to study treatment: Lymphocytopenia", "setting": "105 mg/m^2 N = 6, Any grade", "result": "0 n (%)"}, {"measurement": "TEAE related to study treatment: Nausea", "setting": "105 mg/m^2 N = 6, Any grade", "result": "0 n (%)"}, {"measurement": "TEAE related to study treatment: Neutropenia", "setting": "105 mg/m^2 N = 6, Any grade", "result": "6 (100) n (%)"}, {"measurement": "TEAE related to study treatment: Pyrexia", "setting": "105 mg/m^2 N = 6, Any grade", "result": "1 (16.7) n (%)"}, {"measurement": "TEAE related to study treatment: Rash", "setting": "105 mg/m^2 N = 6, Any grade", "result": "0 n (%)"}, {"measurement": "TEAE related to study treatment: Rash maculopapular", "setting": "105 mg/m^2 N = 6, Any grade", "result": "1 (16.7) n (%)"}, {"measurement": "TEAE related to study treatment: SVE (supraventricular extrasystoles)", "setting": "105 mg/m^2 N = 6, Any grade", "result": "0 n (%)"}, {"measurement": "TEAE related to study treatment: Stomatitis", "setting": "105 mg/m^2 N = 6, Any grade", "result": "0 n (%)"}, {"measurement": "TEAE related to study treatment: Thrombocytopenia", "setting": "105 mg/m^2 N = 6, Any grade", "result": "4 (66.7) n (%)"}, {"measurement": "TEAE related to study treatment: Anemia", "setting": "105 mg/m^2 N = 6, Grade 3", "result": "0 n (%)"}, {"measurement": "TEAE related to study treatment: Any", "setting": "105 mg/m^2 N = 6, Grade 3", "result": "3 (50.0) n (%)"}, {"measurement": "TEAE related to study treatment: Atrial fibrillation", "setting": "105 mg/m^2 N = 6, Grade 3", "result": "0 n (%)"}, {"measurement": "TEAE related to study treatment: Constipation", "setting": "105 mg/m^2 N = 6, Grade 3", "result": "0 n (%)"}, {"measurement": "TEAE related to study treatment: ECG QT prolonged", "setting": "105 mg/m^2 N = 6, Grade 3", "result": "0 n (%)"}, {"measurement": "TEAE related to study treatment: Fatigue", "setting": "105 mg/m^2 N = 6, Grade 3", "result": "0 n (%)"}, {"measurement": "TEAE related to study treatment: Febrile neutropenia", "setting": "105 mg/m^2 N = 6, Grade 3", "result": "1 (16.7) n (%)"}, {"measurement": "TEAE related to study treatment: Headache", "setting": "105 mg/m^2 N = 6, Grade 3", "result": "0 n (%)"}, {"measurement": "TEAE related to study treatment: Hypocalcemia", "setting": "105 mg/m^2 N = 6, Grade 3", "result": "0 n (%)"}, {"measurement": "TEAE related to study treatment: Leukopenia", "setting": "105 mg/m^2 N = 6, Grade 3", "result": "4 (66.7) n (%)"}, {"measurement": "TEAE related to study treatment: Lung infection", "setting": "105 mg/m^2 N = 6, Grade 3", "result": "0 n (%)"}, {"measurement": "TEAE related to study treatment: Lymphocytopenia", "setting": "105 mg/m^2 N = 6, Grade 3", "result": "0 n (%)"}, {"measurement": "TEAE related to study treatment: Nausea", "setting": "105 mg/m^2 N = 6, Grade 3", "result": "0 n (%)"}, {"measurement": "TEAE related to study treatment: Neutropenia", "setting": "105 mg/m^2 N = 6, Grade 3", "result": "3 (50.0) n (%)"}, {"measurement": "TEAE related to study treatment: Pyrexia", "setting": "105 mg/m^2 N = 6, Grade 3", "result": "0 n (%)"}, {"measurement": "TEAE related to study treatment: Rash", "setting": "105 mg/m^2 N = 6, Grade 3", "result": "0 n (%)"}, {"measurement": "TEAE related to study treatment: Rash maculopapular", "setting": "105 mg/m^2 N = 6, Grade 3", "result": "0 n (%)"}, {"measurement": "TEAE related to study treatment: SVE (supraventricular extrasystoles)", "setting": "105 mg/m^2 N = 6, Grade 3", "result": "0 n (%)"}, {"measurement": "TEAE related to study treatment: Stomatitis", "setting": "105 mg/m^2 N = 6, Grade 3", "result": "0 n (%)"}, {"measurement": "TEAE related to study treatment: Thrombocytopenia", "setting": "105 mg/m^2 N = 6, Grade 3", "result": "1 (16.7) n (%)"}, {"measurement": "TEAE related to study treatment: Anemia", "setting": "105 mg/m^2 N = 6, Grade 3 + 4", "result": "0 n (%)"}, {"measurement": "TEAE related to study treatment: Any", "setting": "105 mg/m^2 N = 6, Grade 3 + 4", "result": "6 (100) n (%)"}, {"measurement": "TEAE related to study treatment: Atrial fibrillation", "setting": "105 mg/m^2 N = 6, Grade 3 + 4", "result": "0 n (%)"}, {"measurement": "TEAE related to study treatment: Constipation", "setting": "105 mg/m^2 N = 6, Grade 3 + 4", "result": "0 n (%)"}, {"measurement": "TEAE related to study treatment: ECG QT prolonged", "setting": "105 mg/m^2 N = 6, Grade 3 + 4", "result": "0 n (%)"}, {"measurement": "TEAE related to study treatment: Fatigue", "setting": "105 mg/m^2 N = 6, Grade 3 + 4", "result": "0 n (%)"}, {"measurement": "TEAE related to study treatment: Febrile neutropenia", "setting": "105 mg/m^2 N = 6, Grade 3 + 4", "result": "1 (16.7) n (%)"}, {"measurement": "TEAE related to study treatment: Headache", "setting": "105 mg/m^2 N = 6, Grade 3 + 4", "result": "0 n (%)"}, {"measurement": "TEAE related to study treatment: Hypocalcemia", "setting": "105 mg/m^2 N = 6, Grade 3 + 4", "result": "0 n (%)"}, {"measurement": "TEAE related to study treatment: Leukopenia", "setting": "105 mg/m^2 N = 6, Grade 3 + 4", "result": "5 (83.3) n (%)"}]}]}
